Assay results from ChEMBL document CHEMBL4477184, “Pelianthinarubins A and B, Red Pyrroloquinoline Alkaloids from the Fruiting Bodies of the Mushroom Mycena pelianthina” (J Nat Prod, 2016).
Activity calls are given as the source filed them.

What was measured:
Assay type in all cases: functional, organism-based
Bacillus subtilis = test: Antibacterial activity against Bacillus subtilis after 24 hrs by plate diffusion assay
Summary of the method: (§1)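 Paper discs (6 mm diameter, 0.5 mm thick) were loaded with 0.1 or 0.5 mg of sample dissolved in distilled water and dried under sterile conditions. The discs were then placed on agar plates inoculated with the test bacterium and incubated at 37 °C for 24 h.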

Cladosporium cucumerinum = test: Antifungal activity against Cladosporium cucumerinum after 48 hrs by plate diffusion assay
Summary of the method: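 Disc diffusion assay. Paper discs (6 mm) were loaded with 0.1 or 0.5 mg of sample from distilled water and dried under sterile conditions. The discs were laid on agar plates inoculated with Cladosporium cucumerinum, and the plates were incubated at 18 °C for 48 h.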

Brevibacillus brevis = test: Antibacterial activity against Bacillus brevis after 24 hrs by plate diffusion assay; summary of the method: as §1
Escherichia coli = test: Antibacterial activity against Escherichia coli after 24 hrs by plate diffusion assay; summary of the method: as §1
Folsomia candida = test: Insecticidal activity against Folsomia candida
Lepidium sativum = test: Herbicidal activity against Lepidium sativum

Measured: Activity

C[N+](C)(C)[C@@H](Cc1cn([C@@H]2CCN3C4=C2C(=O)C(=O)c2[nH]cc(c24)C[C@H]3C(=O)O)cn1)C(=O)O
inactive: all assays above

C[N+](C)(C)[C@H](C(=O)O)[C@H](O)c1cn([C@@H]2CCN3C4=C2C(=O)C(=O)c2[nH]cc(c24)C[C@H]3C(=O)O)cn1
inactive: all assays above
